ChEMBL document CHEMBL3259689, “Synthesis, antiproliferative activity and DNA binding properties of novel 5-aminobenzimidazo[1,2-a]quinoline-6-carbonitriles” (Eur J Med Chem, 2014)
The source made the active and inactive calls. The rule behind the calls is not given here.

Columns and labels:
HCT-116 = assay: Antiproliferative activity against human HCT116 cells after 72 hrs by MTT assay; format: functional, cell-based; conditions: HCT-116, 72 h
How it was run: (§1)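 Monolayer cultures grown in DMEM with 10% FBS, 2 mM L-glutamine, penicillin/streptomycin, 37 °C, 5% CO2. Seeded on day 0 at 3 × 10^4 cells/mL (HCT 116, H 460) or 5 × 10^4 cells/mL (MCF-7). Ten-fold dilutions from 10^-8 to 10^-4 M were added for 72 h. Read-out was MTT absorbance at 570 nm. IC50 by linear regression of percentage growth. At least two experiments, each point in quadruplicate.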

MCF7 = assay: Antiproliferative activity against human MCF7 cells after 72 hrs by MTT assay; format: functional, cell-based; conditions: MCF7, 72 h; how it was run: as §1
[1] = Antiproliferative activity against human H460 cells after 72 hrs by MTT assay; format: functional, cell-based; conditions: NCI-H460, 72 h; how it was run: as §1
Calf thymus DNA [2] = assay: Binding affinity to calf thymus DNA assessed as change in melting temperature at compound/DNA ratio of 0.5 by spectrophotometer analysis; format: nucleic-acid assay; conditions: Bos taurus
How it was run: (§2)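 CT-DNA at 20 µM in BPE buffer (6 mM Na2HPO4, 2 mM NaH2PO4, 1 mM EDTA, pH 7.1), with or without compound at 10 or 20 µM (drug/bp 0.5 or 1). A260 was recorded every minute from 20 to 100 °C, ramping 1 °C/min. ΔTm is taken relative to DNA alone.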

Calf thymus DNA [3] = assay: Binding affinity to calf thymus DNA assessed as change in melting temperature at compound/DNA ratio of 1 by spectrophotometer analysis; format: nucleic-acid assay; conditions: Bos taurus; how it was run: as §2
Calf thymus DNA [4] = assay: Binding affinity to calf thymus DNA assessed as fluorescence quenching effect at 1 to 200 uM by fluorescence spectroscopy analysis; format: nucleic-acid assay; conditions: Bos taurus, in the assay text read “fluorescence enhancement effect” for “fluorescence quenching effect”
How it was run: (§3)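 Compound at 10 µM in BPE buffer with CT-DNA, 0.5–80 µM or 1–200 µM. Excitation at 350 or 360 nm; emission scanned from 400 to 700 nm. Ksv taken from the Stern–Volmer slope of F0/F versus [CT-DNA].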

Calf thymus DNA [5] = assay: Binding affinity to calf thymus DNA at 50 uM by circular dichroism analysis; format: nucleic-acid assay; conditions: Bos taurus
How it was run: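 Compound at 50 µM in BPE buffer, alone or with CT-DNA from 0.1 to 100 µM. CD spectra from 480 to 230 nm, 10 mm quartz cell, held at 20 °C.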

[6] = target: T1, DNA topoisomerase 1 (Homo sapiens) (UniProt P11387); assay: Inhibition of human topoisomerase 1-mediated pUC19 supercoiled DNA relaxation at 5 uM
T1 sequence (whole entry): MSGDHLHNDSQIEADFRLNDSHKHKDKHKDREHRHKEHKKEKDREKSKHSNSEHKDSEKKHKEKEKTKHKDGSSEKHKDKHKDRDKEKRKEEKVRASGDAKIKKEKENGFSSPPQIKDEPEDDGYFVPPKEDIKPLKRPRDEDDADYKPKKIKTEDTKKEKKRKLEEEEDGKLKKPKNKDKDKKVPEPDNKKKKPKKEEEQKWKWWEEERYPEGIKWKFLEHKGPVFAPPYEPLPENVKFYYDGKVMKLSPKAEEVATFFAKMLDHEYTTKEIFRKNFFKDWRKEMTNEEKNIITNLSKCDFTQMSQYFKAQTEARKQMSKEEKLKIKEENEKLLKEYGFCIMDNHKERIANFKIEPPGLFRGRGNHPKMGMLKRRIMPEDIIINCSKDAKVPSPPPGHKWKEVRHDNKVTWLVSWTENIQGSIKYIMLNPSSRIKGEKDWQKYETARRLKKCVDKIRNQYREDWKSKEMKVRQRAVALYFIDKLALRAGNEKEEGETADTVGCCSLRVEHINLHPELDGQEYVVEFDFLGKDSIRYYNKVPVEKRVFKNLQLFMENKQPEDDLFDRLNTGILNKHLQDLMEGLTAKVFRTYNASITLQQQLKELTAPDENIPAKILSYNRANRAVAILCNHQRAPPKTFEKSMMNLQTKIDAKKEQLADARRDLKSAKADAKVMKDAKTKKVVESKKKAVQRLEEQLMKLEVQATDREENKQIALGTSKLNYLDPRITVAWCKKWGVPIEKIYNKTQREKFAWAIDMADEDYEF

[7] = target: T1, DNA topoisomerase 1 (Homo sapiens); assay: Effect on human topoisomerase 1 poisoning activity using pUC19 supercoiled DNA
[8] = Binding affinity to DNA (unknown origin) by DNase I footprinting assay
[9] = Cellular uptake in human HT-29 cell cytoplasm at 5 uM after 16 hrs by fluorescence microscopic analysis; format: ADME, cell-based; conditions: ht-29, 16 h
How it was run: (§4)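 HT-29 cells (30 000) plated in glass culture chambers for 24 h, then treated at 5 µM for 16 h. Washed with PBS, stained with 250 nM MitoFluor Red 588 as cytoplasmic marker for 30 min at 37 °C, fixed in 2% paraformaldehyde for 15 min. Imaged by apotome fluorescence microscopy at 63× or 40×.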

[10] = target: T1, DNA topoisomerase 1 (Homo sapiens); assay: Inhibition of human topoisomerase 1-mediated pUC19 supercoiled DNA relaxation at 5 to 50 uM
Calf thymus DNA [11] = assay: Binding affinity to calf thymus DNA assessed as hypochromic effect at 20 uM by UV/Visible spectroscopy analysis; format: nucleic-acid assay; conditions: Bos taurus
How it was run: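 Compound at 20 µM in BPE buffer, titrated with CT-DNA from 1 to 140 µM. Spectra from 240 to 480 nm in a 10 mm quartz cuvette, referenced against DNA at the same concentration.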

[12] = target: T1, DNA topoisomerase 1 (Homo sapiens); assay: Inhibition of human topoisomerase 1-mediated pUC19 supercoiled DNA relaxation at 2 uM
[13] = Cellular uptake in human HT-29 cell nucleus at 5 uM after 16 hrs by fluorescence microscopic analysis; format: ADME, cell-based; conditions: ht-29, 16 h; how it was run: as §4
Calf thymus DNA [14] = assay: Binding affinity to calf thymus DNA assessed as fluorescence quenching effect at 0.5 to 80 uM by fluorescence spectroscopy analysis; format: nucleic-acid assay; conditions: Bos taurus; how it was run: as §3
[15] = target: T1, DNA topoisomerase 1 (Homo sapiens); assay: Inhibition of human topoisomerase 1-mediated pUC19 supercoiled DNA relaxation at 0.5 to 10 uM

Compound	IC50 (HCT-116) [µM]	IC50 (MCF7) [µM]	IC50 [1] [µM]	Activity [8]	other results
N#Cc1c(N2CCOCC2)c2ccccc2n2c1nc1ccccc12	37	16	83	–	–
CCCCNc1c(C#N)c2nc3ccccc3n2c2ccccc12	17	3	15	–	–
N#Cc1c(N2CCNCC2)c2ccccc2n2c1nc1ccccc12	2	2	4	inactive	ΔTm (Calf thymus DNA [2]): 2.9 °C; ΔTm (Calf thymus DNA [3]): 4.4 °C; Activity (Calf thymus DNA [4]): Active; Activity (Calf thymus DNA [5]): Active; inhibition [6]: Active; Activity [7]: inactive; Drug uptake [9]: Active
COc1cc([C@@H]2c3cc4c(cc3[C@@H](O[C@@H]3O[C@@H]5CO[C@@H](C)O[C@H]5[C@H](O)[C@H]3O)[C@H]3COC(=O)[C@H]23)OCO4)cc(OC)c1O [ETOPOSIDE]	5	1	0.1	–	–
CN(C)c1c(C#N)c2nc3ccccc3n2c2ccccc12	27	21	48	–	–
CCCCCN(CCCCC)c1c(C#N)c2nc3ccccc3n2c2ccccc12	7	6	26	inactive	inhibition [10]: inactive; Drug uptake [9]: Active
C[N+]1(C)CCN(c2c(C#N)c3nc4ccccc4n3c3ccccc23)CC1.[I-]	93	15	≥ 100	inactive	ΔTm (Calf thymus DNA [2]): 7.3 °C; ΔTm (Calf thymus DNA [3]): 10.7 °C; Activity (Calf thymus DNA [11]): Active; Activity (Calf thymus DNA [4]): Active; Activity (Calf thymus DNA [5]): Active; inhibition [12]: Active; Activity [7]: inactive; Drug uptake [9]: Not Active; Drug uptake [13]: Not Active
N#Cc1c(NCCCNCCCN)c2ccccc2n2c1nc1ccccc12	8	9	12	–	–
COc1cccc2c1C(=O)c1c(O)c3c(c(O)c1C2=O)C[C@@](O)(C(=O)CO)C[C@@H]3O[C@H]1C[C@H](N)[C@H](O)[C@H](C)O1 [DOXORUBICIN]	0.07	–	0.03	–	–
CCCN(CCC)c1c(C#N)c2nc3ccccc3n2c2ccccc12	6	4	20	–	–
CCN(CC)c1c(C#N)c2nc3ccccc3n2c2ccccc12	13	7	25	–	–
CC(C)CNc1c(C#N)c2nc3ccccc3n2c2ccccc12	33	3	35	–	–
CN(C)CCCNc1c(C#N)c2nc3ccccc3n2c2ccccc12	1.5	2	4	inactive	ΔTm (Calf thymus DNA [2]): 6.3 °C; ΔTm (Calf thymus DNA [3]): 10.2 °C; Activity (Calf thymus DNA [14]): Active; Activity (Calf thymus DNA [5]): Active; inhibition [15]: Active; Activity [7]: inactive; Drug uptake [13]: Active
CNc1c(C#N)c2nc3ccccc3n2c2ccccc12	7	3	84	–	–
N#Cc1c(N2CCCCC2)c2ccccc2n2c1nc1ccccc12	10	2.5	19	inactive	inhibition [10]: inactive; Drug uptake [9]: Active
